{
  "source": "ChEMBL document CHEMBL1130275",
  "about": "“Novel N-substituted 3 alpha-[bis(4'-fluorophenyl)methoxy]tropane analogues: selective ligands for the dopamine transporter” (J Med Chem, 1997)",
  "key": {"[1]": {"molecular_target": "Sodium-dependent serotonin transporter (Rattus norvegicus, UniProt P31652)", "sequence (P31652 whole entry)": "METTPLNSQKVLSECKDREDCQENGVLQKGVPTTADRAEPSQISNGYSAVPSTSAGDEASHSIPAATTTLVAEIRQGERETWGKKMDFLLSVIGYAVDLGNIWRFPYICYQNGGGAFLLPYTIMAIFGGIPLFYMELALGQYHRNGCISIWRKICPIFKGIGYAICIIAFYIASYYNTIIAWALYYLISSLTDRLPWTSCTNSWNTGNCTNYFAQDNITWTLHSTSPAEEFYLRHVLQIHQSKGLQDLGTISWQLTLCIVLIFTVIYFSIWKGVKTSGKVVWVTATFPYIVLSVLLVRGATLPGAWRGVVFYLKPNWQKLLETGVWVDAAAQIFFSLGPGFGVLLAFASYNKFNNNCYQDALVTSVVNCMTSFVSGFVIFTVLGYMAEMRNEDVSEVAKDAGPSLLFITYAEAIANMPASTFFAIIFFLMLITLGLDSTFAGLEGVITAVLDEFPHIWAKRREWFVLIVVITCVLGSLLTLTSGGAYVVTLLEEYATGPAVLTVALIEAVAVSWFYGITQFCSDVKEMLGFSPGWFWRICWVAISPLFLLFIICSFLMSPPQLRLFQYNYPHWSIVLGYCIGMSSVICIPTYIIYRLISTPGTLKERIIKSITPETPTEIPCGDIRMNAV", "experiment": "(§1) Compound is evaluated for binding to Serotonin transporter using [3H]citalopram as radioligand in rat brain", "assay_type": "tissue-based", "in_short": "(§2)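 Binding data supplied by an outside contract lab using published methods. SERT: [3H]citalopram, 0.7 nM final. NET: [3H]desmethylimipramine, 3.0 nM final.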"}, "[2]": {"molecular_target": "T1, Muscarinic acetylcholine receptor M1 (Rattus norvegicus, UniProt P08482)", "T1 sequence (P08482 whole entry)": "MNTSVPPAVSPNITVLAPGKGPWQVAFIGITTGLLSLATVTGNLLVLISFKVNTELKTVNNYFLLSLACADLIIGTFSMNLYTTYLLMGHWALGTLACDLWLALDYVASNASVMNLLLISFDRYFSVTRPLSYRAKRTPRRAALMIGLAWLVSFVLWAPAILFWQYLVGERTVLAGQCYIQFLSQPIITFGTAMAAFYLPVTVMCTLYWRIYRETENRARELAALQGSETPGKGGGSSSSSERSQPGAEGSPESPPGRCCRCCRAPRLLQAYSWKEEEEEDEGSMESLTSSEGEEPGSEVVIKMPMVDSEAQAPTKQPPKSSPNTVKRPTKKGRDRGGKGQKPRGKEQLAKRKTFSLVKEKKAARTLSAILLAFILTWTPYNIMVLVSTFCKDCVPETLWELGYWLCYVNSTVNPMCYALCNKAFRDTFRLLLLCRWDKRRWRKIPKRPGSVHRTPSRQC", "experiment": "Binding affinity against Muscarinic acetylcholine receptor M1 sites of rat", "in_short": "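Whole rat brain minus cerebellum, membranes made by two-step centrifugation and resuspended in 10 mM Tris pH 7.4. Assay buffer is 10 mM Tris-HCl with 5 mM MgCl2. Membrane is preincubated 5 min with the compound, then [3H]pirenzepine 3 nM final is added for 1 h at 37 °C. Filtration through PEI-soaked GF/B. Compounds run at 0.01 nM–100 μM, ≥3 independent experiments in triplicate.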"}, "[3]": {"molecular_target": "T2, Sodium-dependent dopamine transporter (Rattus norvegicus, UniProt P23977)", "T2 sequence (P23977 whole entry)": "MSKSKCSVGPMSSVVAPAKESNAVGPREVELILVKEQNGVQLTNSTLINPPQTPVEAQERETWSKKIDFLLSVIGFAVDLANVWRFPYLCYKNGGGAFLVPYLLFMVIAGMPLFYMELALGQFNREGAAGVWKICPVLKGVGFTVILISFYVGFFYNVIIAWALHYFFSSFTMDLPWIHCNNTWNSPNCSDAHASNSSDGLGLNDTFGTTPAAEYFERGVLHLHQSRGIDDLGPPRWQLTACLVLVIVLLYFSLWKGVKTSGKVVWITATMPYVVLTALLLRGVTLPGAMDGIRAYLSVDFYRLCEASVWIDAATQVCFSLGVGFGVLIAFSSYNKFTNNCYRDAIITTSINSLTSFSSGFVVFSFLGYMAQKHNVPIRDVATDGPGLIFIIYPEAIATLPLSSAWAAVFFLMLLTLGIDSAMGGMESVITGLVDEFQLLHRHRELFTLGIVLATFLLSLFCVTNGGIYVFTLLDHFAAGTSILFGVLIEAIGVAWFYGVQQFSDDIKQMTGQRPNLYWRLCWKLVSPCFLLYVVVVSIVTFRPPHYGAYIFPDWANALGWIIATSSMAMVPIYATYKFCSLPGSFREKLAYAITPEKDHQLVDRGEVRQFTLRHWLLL", "experiment": "In vitro inhibition of dopamine uptake in rat tissue, was determined using [3H]DAU as radioligand", "in_short": "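Rat caudate putamen slices (225 μm, cross-chopped) in oxygenated Krebs-HEPES at 37 °C. Stopped with ice-cold buffer and filtration. Accumulated label extracted with methanol/HCl and counted; filter blank subtracted. IC50 taken from the linear portion of the concentration–response curve by regression.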"}, "[4]": {"molecular_target": "T3, Sodium-dependent noradrenaline transporter (Homo sapiens, UniProt P23975)", "T3 sequence (P23975 whole entry)": "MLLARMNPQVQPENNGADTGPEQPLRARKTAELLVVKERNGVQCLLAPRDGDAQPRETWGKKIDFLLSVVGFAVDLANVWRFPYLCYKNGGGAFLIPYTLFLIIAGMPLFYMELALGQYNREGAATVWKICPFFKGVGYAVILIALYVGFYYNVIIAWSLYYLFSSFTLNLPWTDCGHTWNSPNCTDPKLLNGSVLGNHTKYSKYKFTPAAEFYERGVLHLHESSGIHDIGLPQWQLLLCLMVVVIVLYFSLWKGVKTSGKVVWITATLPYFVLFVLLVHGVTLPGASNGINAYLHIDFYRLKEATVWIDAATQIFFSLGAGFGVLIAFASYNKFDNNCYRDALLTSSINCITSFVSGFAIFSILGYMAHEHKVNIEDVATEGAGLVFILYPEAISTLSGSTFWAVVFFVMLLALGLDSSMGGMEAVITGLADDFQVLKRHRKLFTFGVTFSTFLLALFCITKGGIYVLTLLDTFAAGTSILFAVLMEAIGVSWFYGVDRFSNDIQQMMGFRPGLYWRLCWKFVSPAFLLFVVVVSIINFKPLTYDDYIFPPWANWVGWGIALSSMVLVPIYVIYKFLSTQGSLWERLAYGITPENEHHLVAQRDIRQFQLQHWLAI", "experiment": "(§3) Compound was evaluated for binding to Norepinephrine Transporter (NET) using [3H]desmethylimipramine as radioligand", "in_short": "as §2"}, "[5]": {"molecular_target": "T2, Sodium-dependent dopamine transporter", "experiment": "Displacement of [3H]WIN-35 428 from the dopamine transporter in rat caudate putamen.", "assay_type": "tissue-based", "in_short": "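Rat caudate putamen membranes washed in Krebs-HEPES pH 7.4, 0.5% w/v final. Filtration through BSA-soaked GF/B. Compounds run at 0.01 nM–100 μM, three experiments in triplicate. Ki derived by LIGAND nonlinear fitting of two-site binding.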"}, "[6]": {"molecular_target": "T3, Sodium-dependent noradrenaline transporter", "experiment": "as §3", "conditions": "concentration not given here", "in_short": "as §2"}, "[7]": {"molecular_target": "Sodium-dependent serotonin transporter (Rattus norvegicus) (UniProt P31652)", "sequence (P31652 whole entry)": "as the sequence (P31652 whole entry) above", "experiment": "as §1", "assay_type": "tissue-based", "conditions": "concentration not given here", "in_short": "as §2"}, "[8]": {"molecular_target": "Sodium-dependent dopamine transporter (Rattus norvegicus) (UniProt P23977)", "sequence (P23977 whole entry)": "as the sequence (P23977 whole entry) above", "experiment": "Inhibition of binding of [3H]WIN-35 428 to dopamine transporter (in rat caudate putamen) by 10 uM of compound.", "assay_type": "tissue-based"}, "[9]": {"molecular_target": "T3, Sodium-dependent noradrenaline transporter", "experiment": "Compound was evaluated for binding to Norepinephrine Transporter (NET).", "in_short": "as §2"}},
  "note": "pIC50, pKi: −log10 of the molar value.",
  "data": [
    {"smiles": "Fc1ccc(C(OC2CC3CCC(C2)N3CC2CC2)c2ccc(F)cc2)cc1", "note": "(configuration not stated)", "values": [
      {"measurement": "pKi", "setting": "[1]", "value": 5.92},
      {"measurement": "pKi", "setting": "[2]", "value": 6.87},
      {"measurement": "pIC50", "setting": "[3]", "value": 6.74},
      {"measurement": "pKi", "setting": "[4]", "value": 5.32},
      {"measurement": "pKi", "setting": "[5]", "value": 7.49}
    ]},
    {"smiles": "Fc1ccc(C(OC2CC3CCC(C2)N3CCCc2ccccc2)c2ccc(F)cc2)cc1", "note": "(configuration not stated)", "values": [
      {"measurement": "pKi", "setting": "[1]", "value": 6.43},
      {"measurement": "pKi", "setting": "[2]", "value": 6.87},
      {"measurement": "pIC50", "setting": "[3]", "value": 6.64},
      {"measurement": "pKi", "setting": "[4]", "value": 5.45},
      {"measurement": "pKi", "setting": "[5]", "value": 7.38}
    ]},
    {"smiles": "O=CN1C2CCC1CC(OC(c1ccc(F)cc1)c1ccc(F)cc1)C2", "note": "(configuration not stated)", "values": [
      {"measurement": "inhibition", "setting": "[6]", "value": 29.4, "unit": "%"},
      {"measurement": "inhibition", "setting": "[7]", "value": 1.6, "unit": "%"},
      {"measurement": "pKi", "setting": "[2]", "value": 4.91},
      {"measurement": "pIC50", "setting": "[3]", "value": 5.27},
      {"measurement": "pKi", "setting": "[5]", "value": 5.69}
    ]},
    {"smiles": "CN1C2CCC1CC(OC(c1ccc(F)cc1)c1ccc(F)cc1)C2", "note": "(configuration not stated) [DIFLUOROBENZTROPINE]", "values": [
      {"measurement": "pKi", "setting": "[1]", "value": 5.61},
      {"measurement": "pKi", "setting": "[4]", "value": "< 5.07"}
    ]},
    {"smiles": "Fc1ccc(CCCN2C3CCC2CC(OC(c2ccc(F)cc2)c2ccc(F)cc2)C3)cc1", "note": "(configuration not stated)", "values": [
      {"measurement": "pKi", "setting": "[5]", "value": 7.22}
    ]},
    {"smiles": "Fc1ccc(CN2C3CCC2CC(OC(c2ccc(F)cc2)c2ccc(F)cc2)C3)cc1", "note": "(configuration not stated)", "values": [
      {"measurement": "inhibition", "setting": "[6]", "value": 60, "unit": "%"},
      {"measurement": "pKi", "setting": "[2]", "value": 6.21},
      {"measurement": "pIC50", "setting": "[3]", "value": 6.70},
      {"measurement": "pKi", "setting": "[5]", "value": 7.02}
    ]},
    {"smiles": "Fc1ccc(C(OC2CC3CCC(C2)N3Cc2ccccc2)c2ccc(F)cc2)cc1", "note": "(configuration not stated)", "values": [
      {"measurement": "inhibition", "setting": "[7]", "value": 74, "unit": "%"},
      {"measurement": "pKi", "setting": "[2]", "value": 6.11},
      {"measurement": "pIC50", "setting": "[3]", "value": 6.54},
      {"measurement": "pKi", "setting": "[4]", "value": 5.68},
      {"measurement": "pKi", "setting": "[5]", "value": 7.09}
    ]},
    {"smiles": "CS(=O)(=O)N1C2CCC1CC(OC(c1ccc(F)cc1)c1ccc(F)cc1)C2", "note": "(configuration not stated)", "values": [
      {"measurement": "inhibition", "setting": "[8]", "value": 18, "unit": "%"}
    ]},
    {"smiles": "O=[N+]([O-])c1ccc(-c2ccc(COCCN3C4CCC3CC(OC(c3ccc(F)cc3)c3ccc(F)cc3)C4)cc2)cc1", "note": "(configuration not stated)", "values": [
      {"measurement": "pKi", "setting": "[5]", "value": 7.24}
    ]},
    {"smiles": "CC(=O)N1C2CCC1CC(OC(c1ccc(F)cc1)c1ccc(F)cc1)C2", "note": "(configuration not stated)", "values": [
      {"measurement": "inhibition", "setting": "[6]", "value": 8.5, "unit": "%"},
      {"measurement": "inhibition", "setting": "[7]", "value": 1.3, "unit": "%"},
      {"measurement": "pIC50", "setting": "[3]", "value": 5.34},
      {"measurement": "pKi", "setting": "[5]", "value": 5.63}
    ]},
    {"smiles": "CCCCN1C2CCC1CC(OC(c1ccc(F)cc1)c1ccc(F)cc1)C2", "note": "(configuration not stated)", "values": [
      {"measurement": "pKi", "setting": "[1]", "value": 5.76},
      {"measurement": "pKi", "setting": "[2]", "value": 6.60},
      {"measurement": "pIC50", "setting": "[3]", "value": 6.43},
      {"measurement": "pKi", "setting": "[4]", "value": 5.88},
      {"measurement": "pKi", "setting": "[5]", "value": 7.61}
    ]},
    {"smiles": "O=[N+]([O-])c1ccc(CCCCN2[C@@H]3CC[C@H]2C[C@@H](OC(c2ccc(F)cc2)c2ccc(F)cc2)C3)cc1", "values": [
      {"measurement": "pIC50", "setting": "[3]", "value": 6.19},
      {"measurement": "pKi", "setting": "[5]", "value": 7.69}
    ]},
    {"smiles": "Fc1ccc(C(OCCN2C3CCC2CC(OC(c2ccc(F)cc2)c2ccc(F)cc2)C3)c2ccc(F)cc2)cc1", "note": "(configuration not stated)", "values": [
      {"measurement": "pKi", "setting": "[5]", "value": 6.20}
    ]},
    {"smiles": "Fc1ccc(C(OC2CC3CCC(C2)N3)c2ccc(F)cc2)cc1", "note": "(configuration not stated)", "values": [
      {"measurement": "pKi", "setting": "[1]", "value": 5.68},
      {"measurement": "pKi", "setting": "[2]", "value": 6.81},
      {"measurement": "pIC50", "setting": "[3]", "value": 8.01},
      {"measurement": "pKi", "setting": "[9]", "value": "< 5.10"},
      {"measurement": "pKi", "setting": "[5]", "value": 7.95}
    ]},
    {"smiles": "C=CCN1C2CCC1CC(OC(c1ccc(F)cc1)c1ccc(F)cc1)C2", "note": "(configuration not stated)", "values": [
      {"measurement": "pKi", "setting": "[1]", "value": 5.84},
      {"measurement": "pKi", "setting": "[2]", "value": 6.90},
      {"measurement": "pIC50", "setting": "[3]", "value": 7.85},
      {"measurement": "pKi", "setting": "[4]", "value": 5.23},
      {"measurement": "pKi", "setting": "[5]", "value": 7.52}
    ]},
    {"smiles": "Cc1ccc(S(=O)(=O)N2C3CCC2CC(OC(c2ccc(F)cc2)c2ccc(F)cc2)C3)cc1", "note": "(configuration not stated)", "values": [
      {"measurement": "inhibition", "setting": "[8]", "value": 0, "unit": "%"}
    ]},
    {"smiles": "C[N+]1(C)[C@@H]2CC[C@H]1C[C@@H](OC(c1ccc(F)cc1)c1ccc(F)cc1)C2", "values": [
      {"measurement": "inhibition", "setting": "[6]", "value": 38, "unit": "%"},
      {"measurement": "inhibition", "setting": "[7]", "value": 79, "unit": "%"},
      {"measurement": "pKi", "setting": "[2]", "value": 7.54},
      {"measurement": "pIC50", "setting": "[3]", "value": 6.89},
      {"measurement": "pKi", "setting": "[5]", "value": 6.97}
    ]}
  ]
}
